Assay results published in ChEMBL document CHEMBL2440116, “Structure-activity relationships of 2-aminothiazoles effective against Mycobacterium tuberculosis” (Bioorg Med Chem, 2013).
Converted amounts (≈) assume the structure as drawn.

What was measured:
[1] = system: Mycobacterium tuberculosis; test: Antitubercular activity against Mycobacterium tuberculosis H37Rv in Middlebrook 7H9 broth with glucose after 7 to 14 days by broth microdilution method; format: functional
Outline: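 Broth microdilution of H37Rv in 7H9 with 0.8 g/L NaCl, 5 g/L BSA fraction V, 4 g/L glucose and 0.05% Tyloxapol. Run in quadruplicate from DMSO stocks with DMSO controls; isoniazid positive control.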

[2] = system: Mycobacterium tuberculosis; test: Antitubercular activity against Mycobacterium tuberculosis H37Rv in Middlebrook 7H9 broth with butyrate after 7 to 14 days by broth microdilution method; format: functional
[3] = system: Mycobacterium tuberculosis; test: Antitubercular activity against Mycobacterium tuberculosis H37Rv in GAST media with glycerol and alanine after 7 to 14 days by broth microdilution method; format: functional
Vero = test: Cytotoxicity against african green monkey Vero cells after 72 hrs by MTT assay; format: cell-based; settings: Chlorocebus sabaeus
Outline: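 Vero (CCL-81) cells in MEM with 10% FBS, penicillin-streptomycin and Glutamax, seeded at 3.0×10⁴ per well and left to adhere overnight. Compounds added from DMSO at final 100–0.16 μM, triplicate, for 72 h at 37 °C, 4.5% CO2. Then MTT 1.0 mg/mL in phenol-red-free RPMI for 3 h, formazan dissolved in isopropanol, A570 minus A690. Viability taken relative to DMSO control; EC50 from dose-response curves.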

[4] = Therapeutic index, ratio of EC50 for african green monkey Vero cells to MIC for Mycobacterium tuberculosis H37Rv; format: cell-based; settings: read-out: TI

SMILES	MIC99 [1] [µM]	MIC99 [2] [µM]	MIC99 [3] [µM]	EC50 (Vero) [µM]	selectivity ratio [4]
Cc1ccccc1Nc1nc(-c2ccccn2)cs1	12.5 (≈ 3.34 µg/mL)	12.5 (≈ 3.34 µg/mL)	3.1 (≈ 0.829 µg/mL)		
O=C(Nc1nc(-c2ccccn2)cs1)c1c(F)cccc1Cl	0.78 (≈ 0.26 µg/mL)	0.39 (≈ 0.13 µg/mL)	0.19 (≈ 0.0634 µg/mL)	1.3	
O=C(Nc1nc(-c2ccccn2)cs1)c1ccccc1	0.39 (≈ 0.11 µg/mL)	0.19 (≈ 0.0535 µg/mL)	0.19 (≈ 0.0535 µg/mL)	7.1	18
c1ccc(Nc2nc(-c3ccccn3)cs2)nc1	0.78 (≈ 0.198 µg/mL)	0.39 (≈ 0.0992 µg/mL)	0.39 (≈ 0.0992 µg/mL)		
O=C(Nc1nc(-c2ccccn2)cs1)c1cccc(OCc2ccccc2)c1	0.39 (≈ 0.151 µg/mL)	0.049 (≈ 0.019 µg/mL)	0.19 (≈ 0.0736 µg/mL)	14.4	32
COc1ccccc1C(=O)Nc1nc(-c2ccccn2)cs1	6.3 (≈ 1.96 µg/mL)	3.1 (≈ 0.965 µg/mL)	1.6 (≈ 0.498 µg/mL)	43.5	7
O=C(Nc1nnc(-c2ccccn2)o1)c1ccccc1F	12.5 (≈ 3.55 µg/mL)		6.25 (≈ 1.78 µg/mL)		
Fc1ccccc1Nc1nc(-c2ccccn2)cs1	50 (≈ 13.6 µg/mL)	25 (≈ 6.78 µg/mL)	> 12.5		
O=C(Nc1nc(-c2cscn2)cs1)c1ccccc1	> 25		≥ 25		
O=C(Nc1nc(-c2ccccn2)cs1)c1cccnc1	6.3 (≈ 1.78 µg/mL)	3.1 (≈ 0.875 µg/mL)	> 12.5		
Cc1ccccc1C(=O)Nc1nc(-c2ccccn2)cs1	0.39 (≈ 0.115 µg/mL)	0.19 (≈ 0.0561 µg/mL)		6.3	16
Cc1cccc(C)c1Nc1nc(-c2ccccn2)cs1	12.5 (≈ 3.52 µg/mL)	12.5 (≈ 3.52 µg/mL)	3.1 (≈ 0.872 µg/mL)		
O=C(Nc1nc(-c2ccccn2)cs1)c1ccco1	3.1 (≈ 0.841 µg/mL)	6.3 (≈ 1.71 µg/mL)	1.6 (≈ 0.434 µg/mL)		
O=C(Nc1nc(-c2ccccn2)cs1)C1CCC1	12.5 (≈ 3.24 µg/mL)	6.3 (≈ 1.63 µg/mL)	6.3 (≈ 1.63 µg/mL)		
O=C(Nc1nc(-c2ccccn2)cs1)c1cccs1	1.6 (≈ 0.46 µg/mL)				
O=C(Nc1nc(-c2ccccn2)cs1)c1cscn1	> 50	> 50	> 50		
O=C(Nc1nc(-c2ccccn2)co1)c1ccccc1	25 (≈ 6.63 µg/mL)		25 (≈ 6.63 µg/mL)		
O=C(Nc1nc(-c2ccccn2)cs1)C1CC1	12 (≈ 2.94 µg/mL)	12.5 (≈ 3.07 µg/mL)	6.3 (≈ 1.55 µg/mL)		
O=C(Nc1nc(-c2ccccn2)cs1)c1ccc(F)cc1	0.39 (≈ 0.117 µg/mL)	0.19 (≈ 0.0569 µg/mL)	0.098 (≈ 0.0293 µg/mL)	2.5	
FC(F)(F)c1ccccc1Nc1nc(-c2ccccn2)cs1	12 (≈ 3.86 µg/mL)	6.3 (≈ 2.02 µg/mL)	6.3 (≈ 2.02 µg/mL)		
Clc1ccc(Nc2nc(-c3ccccn3)cs2)nc1	1.6 (≈ 0.462 µg/mL)	1.6 (≈ 0.462 µg/mL)	0.39 (≈ 0.113 µg/mL)		
CC(=O)c1cccc(C(=O)Nc2nc(-c3ccccn3)cs2)c1	0.39 (≈ 0.126 µg/mL)	0.19 (≈ 0.0614 µg/mL)	0.098 (≈ 0.0317 µg/mL)	1.5	4
Cc1cccc(Nc2nc(-c3ccccn3)cs2)c1C	12.5 (≈ 3.52 µg/mL)	12.5 (≈ 3.52 µg/mL)	3.1 (≈ 0.872 µg/mL)		
O=C(Nc1nc(-c2ccccn2)cs1)C1CCCC1	12.5 (≈ 3.42 µg/mL)	3.1 (≈ 0.847 µg/mL)			

SMILES	MIC99 [1] [µM]	MIC99 [2] [µM]	MIC99 [3] [µM]	EC50 (Vero) [µM]	selectivity ratio [4]
Cc1ccc(Nc2nc(-c3ccccn3)cs2)cc1	12.5 (≈ 3.34 µg/mL)	12.5 (≈ 3.34 µg/mL)	6.3 (≈ 1.68 µg/mL)		
O=C(Nc1nc(-c2ccccn2)cs1)c1cccnc1Cl	0.39 (≈ 0.124 µg/mL)		0.19 (≈ 0.0602 µg/mL)	1.9	2
O=C(Nc1nc(-c2cnccn2)cs1)c1ccccc1	> 25		> 25		
Cc1cccc(Nc2nc(-c3ccccn3)cs2)n1	6.3 (≈ 1.69 µg/mL)	3.1 (≈ 0.832 µg/mL)	0.78 (≈ 0.209 µg/mL)		
CN(C(=O)c1ccccc1)c1nc(-c2ccccn2)cs1	> 25		≥ 25		
O=C(Nc1nc(-c2ccccn2)cs1)c1c(F)cccc1F	0.78 (≈ 0.248 µg/mL)	0.78 (≈ 0.248 µg/mL)	0.19 (≈ 0.0603 µg/mL)	3.2	4
O=C(Nc1nnc(-c2ccccn2)s1)c1ccccc1F	> 6.25		> 6.25		
O=C(Nc1cc(-c2ccccn2)cs1)c1ccccc1	> 25		12.5 (≈ 3.5 µg/mL)		
O=C(Nc1nc(-c2ccccc2)cs1)c1ccccc1	> 25		≥ 25		
c1ccc(Nc2nc(-c3ccccn3)cs2)cc1	25 (≈ 6.33 µg/mL)	12.5 (≈ 3.17 µg/mL)	12.5 (≈ 3.17 µg/mL)		
O=C(Nc1nc(-c2ccccn2)cs1)c1ccc(OCc2ccccc2)cc1	0.19 (≈ 0.0736 µg/mL)		0.098 (≈ 0.038 µg/mL)	2.3	6
O=C(Nc1nc(-c2ccccn2)cs1)c1ccccc1Cl	0.39 (≈ 0.123 µg/mL)	0.19 (≈ 0.06 µg/mL)		2	1
COc1ccc(Nc2nc(-c3ccccn3)cs2)c(OC)c1	6.3 (≈ 1.97 µg/mL)	6.3 (≈ 1.97 µg/mL)	> 12.5		
O=C(Nc1nc(-c2ccccn2)cs1)c1cc(F)ccc1F	0.39 (≈ 0.124 µg/mL)	0.19 (≈ 0.0603 µg/mL)	0.098 (≈ 0.0311 µg/mL)	3.3	8
O=C(Nc1nc(-c2ccccn2)cs1)c1cc(F)cc(F)c1	0.19 (≈ 0.0603 µg/mL)	0.098 (≈ 0.0311 µg/mL)	0.049 (≈ 0.0155 µg/mL)	1.5	8
O=C(Nc1nc(-c2ccccn2)cs1)c1ccncc1	1.6 (≈ 0.452 µg/mL)	3.1 (≈ 0.875 µg/mL)	0.78 (≈ 0.22 µg/mL)		
O=C(Nc1nc(-c2ccccn2)cs1)c1ccsc1	1.6 (≈ 0.46 µg/mL)	3.1 (≈ 0.891 µg/mL)	0.78 (≈ 0.224 µg/mL)		
CCCC(=O)Nc1nc(-c2ccccn2)cs1	12 (≈ 2.97 µg/mL)	25 (≈ 6.18 µg/mL)	12.5 (≈ 3.09 µg/mL)		
O=C(Nc1nc(-c2ccccn2)cs1)c1cccc(F)c1F	0.39 (≈ 0.124 µg/mL)	0.19 (≈ 0.0603 µg/mL)	0.098 (≈ 0.0311 µg/mL)	7.2	18
CC(=O)c1ccccc1C(=O)Nc1nc(-c2ccccn2)cs1	12.5 (≈ 4.04 µg/mL)	12.5 (≈ 4.04 µg/mL)	3.13 (≈ 1.01 µg/mL)	86.7	7
COc1ccc(OC)c(Nc2nc(-c3ccccn3)cs2)c1	> 50	> 50	> 12.5		
O=C(Nc1ccccc1)c1nc(-c2ccccn2)cs1	> 25		> 25		
CCCCCCCCCC(=O)Nc1nc(-c2ccccn2)cs1	6.3 (≈ 2.09 µg/mL)	3.1 (≈ 1.03 µg/mL)	1.6 (≈ 0.53 µg/mL)		
Cc1cccc(Nc2nc(-c3ccccn3)cs2)c1	25 (≈ 6.68 µg/mL)	12.5 (≈ 3.34 µg/mL)	6.3 (≈ 1.68 µg/mL)		

SMILES	MIC99 [1] [µM]	MIC99 [2] [µM]	MIC99 [3] [µM]	EC50 (Vero) [µM]	selectivity ratio [4]
CCCCCCCC(=O)Nc1nc(-c2ccccn2)cs1	6.3 (≈ 1.91 µg/mL)	6.3 (≈ 1.91 µg/mL)	0.78 (≈ 0.237 µg/mL)		
CC1CC1C(=O)Nc1nc(-c2ccccn2)cs1 (centres undefined)	6.3 (≈ 1.63 µg/mL)	> 50			
O=C(Nc1nc(-c2ccccn2)cs1)c1ccoc1	3.1 (≈ 0.841 µg/mL)	6.3 (≈ 1.71 µg/mL)			
Cc1ccc(C(=O)Nc2nc(-c3ccccn3)cs2)cc1	0.39 (≈ 0.115 µg/mL)	0.19 (≈ 0.0561 µg/mL)	0.098 (≈ 0.0289 µg/mL)	10.5	27
O=C(Nc1nc(-c2ccccn2)c[nH]1)c1ccccc1	25 (≈ 6.61 µg/mL)		3.13 (≈ 0.827 µg/mL)		
O=C(Nc1nc(-c2ccccn2)cs1)c1ccccc1O	1.6 (≈ 0.476 µg/mL)	1.6 (≈ 0.476 µg/mL)	0.19 (≈ 0.0565 µg/mL)		
O=C(Nc1nc(-c2ccccn2)cs1)c1ccc(F)c(F)c1	1.6 (≈ 0.508 µg/mL)	3.1 (≈ 0.984 µg/mL)	0.39 (≈ 0.124 µg/mL)		
COc1cccc(C(=O)Nc2nc(-c3ccccn3)cs2)c1	0.19 (≈ 0.0592 µg/mL)		0.098 (≈ 0.0305 µg/mL)	2.8	7
O=C(Nc1nc(-c2ccccn2)cs1)c1ccccc1[N+](=O)[O-]	1.6 (≈ 0.522 µg/mL)		0.78 (≈ 0.255 µg/mL)		
CCCCCC(=O)Nc1nc(-c2ccccn2)cs1	6.3 (≈ 1.73 µg/mL)	3.1 (≈ 0.854 µg/mL)	3.1 (≈ 0.854 µg/mL)		
Oc1ccccc1Nc1nc(-c2ccccn2)cs1	50 (≈ 13.5 µg/mL)	25 (≈ 6.73 µg/mL)	> 12.5		
O=C(Nc1nc(-c2ccccn2)cs1)c1ccc(F)cc1F	0.39 (≈ 0.124 µg/mL)		0.19 (≈ 0.0603 µg/mL)	7.3	9
Cc1ccc(Nc2nc(-c3ccccn3)cs2)c(C)c1	12.5 (≈ 3.52 µg/mL)	12.5 (≈ 3.52 µg/mL)	6.3 (≈ 1.77 µg/mL)		
FC(F)(F)c1ccc(Nc2nc(-c3ccccn3)cs2)cc1	25 (≈ 8.03 µg/mL)	12.5 (≈ 4.02 µg/mL)	≥ 12.5		
FC(F)(F)c1cccc(Nc2nc(-c3ccccn3)cs2)c1	25 (≈ 8.03 µg/mL)	25 (≈ 8.03 µg/mL)	> 12.5		
O=C(Nc1nc(-c2ccccn2)cs1)C1CCCCC1	6.3 (≈ 1.81 µg/mL)	3.1 (≈ 0.891 µg/mL)	1.6 (≈ 0.46 µg/mL)		
O=C(Nc1nc(-c2ccccn2)cs1)c1ccc(Cl)cc1	1.6 (≈ 0.505 µg/mL)	0.78 (≈ 0.246 µg/mL)	0.39 (≈ 0.123 µg/mL)		
O=C(Nc1nc(-c2ccccn2)cs1)c1cccc(F)c1	0.19 (≈ 0.0569 µg/mL)	0.098 (≈ 0.0293 µg/mL)	0.049 (≈ 0.0147 µg/mL)	1.2	3
O=C(Nc1nc(-c2ccccn2)cs1)c1ccccc1Br	0.39 (≈ 0.14 µg/mL)		0.098 (≈ 0.0353 µg/mL)	3.5	
Fc1ccc(Nc2nc(-c3ccccn3)cs2)cc1	25 (≈ 6.78 µg/mL)	25 (≈ 6.78 µg/mL)	12.5 (≈ 3.39 µg/mL)		
CC(=O)c1ccc(C(=O)Nc2nc(-c3ccccn3)cs2)cc1	0.39 (≈ 0.126 µg/mL)	0.19 (≈ 0.0614 µg/mL)		10.5	
O=C(Nc1nc(-c2ccccn2)cs1)c1cccc([N+](=O)[O-])c1	1.6 (≈ 0.522 µg/mL)		0.78 (≈ 0.255 µg/mL)		
Fc1cccc(Nc2nc(-c3ccccn3)cs2)c1	25 (≈ 6.78 µg/mL)	25 (≈ 6.78 µg/mL)	> 12.5		
O=C(Nc1nc(-c2ccccn2)cs1)c1ccccc1F	1.6 (≈ 0.479 µg/mL)	0.39 (≈ 0.117 µg/mL)	1.6 (≈ 0.479 µg/mL)		
